Experimental data: ChEMBL document CHEMBL3425484, “Novel N-benzenesulfonyl sophocarpinol derivatives as coxsackie B virus inhibitors” (ACS Med Chem Lett, 2015)

What was measured:
[1] = Cytotoxicity against african green monkey Vero cells assessed as inhibition of cell growth after 24 hrs by CPE assay; assay type: cell-based; details: chlorocebus sabaeus, read-out: TC50
Coxsackievirus [2] = test: Antiviral activity against Coxsackievirus B3 infected in african green monkey Vero cells assessed as reduction in viral-induced cytopathic effect; assay type: functional, organism-based
In short: (§1)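 Vero (African green monkey kidney) cells were infected with the CVB subtype and scored by viral cytopathogenic effect (CPE) reduction, with ribavirin as the positive control. IC50 is the concentration that inhibits CVB growth by 50%.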

[3] = Selectivity index, ratio of TC50 for african green monkey Vero cells to IC50 for Coxsackievirus B3 infected in african green monkey Vero cells; assay type: toxicity, cell-based; details: read-out: Selectivity Index
In short: (§2)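 SI is calculated as TC50 (50% inhibition of Vero cell growth) divided by IC50 (50% inhibition of the respective CVB subtype's growth, from the CPE assay in Vero cells, ribavirin as positive control).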

Coxsackievirus [4] = test: Antiviral activity against Coxsackievirus B1 infected in african green monkey Vero cells assessed as reduction in viral-induced cytopathic effect; assay type: functional, organism-based; in short: as §1
Coxsackievirus [5] = test: Antiviral activity against Coxsackievirus B2 infected in african green monkey Vero cells assessed as reduction in viral-induced cytopathic effect; assay type: functional, organism-based; in short: as §1
Coxsackievirus [6] = test: Antiviral activity against Coxsackievirus B5 infected in african green monkey Vero cells assessed as reduction in viral-induced cytopathic effect; assay type: functional, organism-based; in short: as §1
Coxsackievirus [7] = test: Antiviral activity against Coxsackievirus B6 infected in african green monkey Vero cells assessed as reduction in viral-induced cytopathic effect; assay type: functional, organism-based; in short: as §1
[8] = Selectivity index, ratio of TC50 for african green monkey Vero cells to IC50 for Coxsackievirus B1 infected in african green monkey Vero cells; assay type: toxicity, cell-based; details: read-out: Selectivity Index; in short: as §2
[9] = Selectivity index, ratio of TC50 for african green monkey Vero cells to IC50 for Coxsackievirus B2 infected in african green monkey Vero cells; assay type: toxicity, cell-based; details: read-out: Selectivity Index; in short: as §2
[10] = Selectivity index, ratio of TC50 for african green monkey Vero cells to IC50 for Coxsackievirus B5 infected in african green monkey Vero cells; assay type: toxicity, cell-based; details: read-out: Selectivity Index; in short: as §2
[11] = Selectivity index, ratio of TC50 for african green monkey Vero cells to IC50 for Coxsackievirus B6 infected in african green monkey Vero cells; assay type: toxicity, cell-based; details: read-out: Selectivity Index; in short: as §2

| IC50 (Coxsackievirus [2]) [nM] | IC50 (Coxsackievirus [4]) [nM] | IC50 (Coxsackievirus [5]) [nM] | IC50 (Coxsackievirus [6]) [nM] | IC50 (Coxsackievirus [7]) [nM] | SMILES | CC50 at 24 h [1] [nM] | selectivity ratio [3] | selectivity ratio [8] | selectivity ratio [9] | selectivity ratio [10] | selectivity ratio [11] |
| --- | --- | --- | --- | --- | --- | --- | --- | --- | --- | --- | --- |
| 3070 | 2600 | 12600 | 10500 | 2810 | COC(=O)C/C=C\[C@@H]1[C@H]2CCCN3CCC[C@@H](CN1S(=O)(=O)c1cccc(C#N)c1)[C@@H]23 | 543000 | 177 | 188 | 38.9 | 46.7 | 174 |
| 2310 | 1460 | 1440 | 3630 | 620 | O=[N+]([O-])c1ccccc1S(=O)(=O)N1C[C@@H]2CCCN3CCC[C@@H]([C@H]23)[C@H]1/C=C\CCO | 354000 | 153 | 116 | 117 | 46.8 | 276 |
